The test system of one assay is MT4. The assay is described as follows: In vitro anti-HIV activity in MT-4 cells by using an HIV cytopathic assay. The assay is classed as functional. The following applies: Homo sapiens, read-out: ED50 (the source's name). The method in brief: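 HIV cytopathic assay in MT-4 cells, with cell protection quantified by the vital dye XTT. ED50 (µg/mL), the 50% inhibitory concentration, was calculated from the percent cytoprotection for each compound.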
In general terms: Damage to the host cells serves as the signal in cytopathic effect assays.

In assay [1] the target is T1, Human immunodeficiency virus type 1 protease (Human immunodeficiency virus 1, UniProt Q72874). The assay is described as follows: Inhibitory activity against purified HIV-1 protease expressed in Escherichia coli in sensitive fluorometric assay.
In assay [2] the target is T1, Human immunodeficiency virus type 1 protease. The assay is described as follows: inhibitory activity against purified HIV-1 protease in a standardized spectrophotometric assay expressed in E. coli; ni=no inhibition. The gist of the method: (§1)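 Recombinant HIV-1 protease, cloned and heterologously expressed in E. coli, then purified. Inhibition was measured in a standardized spectrophotometric protease assay and reported as IC50 values.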

Assay [3] shares this target. The assay is described as follows: inhibitory activity against purified HIV-1 protease in a standardized spectrophotometric assay expressed in Escherichia coli.
Assay [4] shares this target. The assay is described as follows: inhibitory activity against purified HIV-1 protease in a standardized spectrophotometric assay expressed in E. coli; ni= no inhibition. The method in brief:
as §1

For assay [5] the target is unchanged. The assay is described as follows: inhibitory activity against purified HIV-1 protease in a standardized spectrophotometric assay expressed in E. inhibition. The gist of the method:
as §1

Assay [6] shares this target. The assay is described as follows: Inhibitory activity against purified HIV-1 protease in a standardized spectrophotometric assay expressed in E. uM. The method in brief:
as §1

The target is the same in assay [7]. The assay is described as follows: inhibitory activity against purified HIV-1 protease in a standardized spectrophotometric assay expressed in E. coli; ni = no inhibition. The method in brief:
as §1

Structures are written as SMILES. pIC50, pKi: −log10 of the molar value. Converted amounts (≈) assume the structure as drawn.

Consider 26 compounds from ChEMBL document CHEMBL1131116, “Design and synthesis of new potent C2-symmetric HIV-1 protease inhibitors. Use of L-mannaric acid as a peptidomimetic scaffold” (J Med Chem, 1998).

As usually defined, the pKi is −log10 of the Ki, conventionally taken in molar units. The low end stands for a large Ki, the high end for a small Ki. For the compound `CNC(=O)[C@@H](NC(=O)[C@H](OCc1ccccc1)[C@H](O)[C@@H](O)[C@@H](OCc1ccccc1)C(=O)N[C@H](C(=O)NC)C(C)C)C(C)C`, the EC50 with MT4 turned out to be 0.9 µg/mL (≈ 1.46 µM). For the same compound, in assay [1], the pKi is 9.40.

`O=C(NCc1ccccn1)[C@H](OCc1ccccc1)[C@H](O)[C@@H](O)[C@@H](OCc1ccccc1)C(=O)NCc1ccccn1`: in assay [2], the IC50 entry is recorded as “Not Active”.

For the compound `CNC(=O)[C@@H](NC(=O)[C@H](OCc1ccccc1)[C@H](O)[C@@H](O)[C@@H](OCc1ccccc1)C(=O)N[C@H](C(=O)NC)c1ccccc1)c1ccccc1`, the IC50 entry in assay [2] is reported as “Not Active”.

Take `O=C(NCCO)[C@H](OCc1ccccc1)[C@H](O)[C@@H](O)[C@@H](OCc1ccccc1)C(=O)NCCO`: the IC50 result in assay [2] was “Not Active”.

The term pIC50 denotes the negative decadic logarithm of the IC50, by convention in mol/L. Lower therefore signals a high IC50. Compound `COC(=O)[C@@H](NC(=O)[C@H](OCc1ccccc1)[C@H](O)[C@@H](O)[C@@H](OCc1ccccc1)C(=O)N[C@H](C(=O)OC)C(C)C)C(C)C` showed a pIC50 in assay [3] of 5.30.

Turning to `O=C(NCc1cncs1)[C@H](OCc1ccccc1)[C@H](O)[C@@H](O)[C@@H](OCc1ccccc1)C(=O)NCc1cncs1`, the pKi in assay [1] is 5.15.

Turning to `CNC(=O)[C@H](Cc1ccccc1)NC(=O)[C@H](OCc1ccccc1)[C@H](O)[C@@H](O)[C@@H](OCc1ccccc1)C(=O)N[C@@H](Cc1ccccc1)C(=O)NC`, in assay [2], the IC50 result was “Not Active”. In addition, the negative logarithm of the Ki (pKi) in assay [1] is 6.85.

Turning to `O=C(NCc1c(F)cccc1Cl)[C@H](OCc1ccccc1)[C@H](O)[C@@H](O)[C@@H](OCc1ccccc1)C(=O)NCc1c(F)cccc1Cl`, the pKi in assay [1] was 5.70.

As to `COC(=O)[C@H](Cc1ccccc1)NC(=O)[C@H](OCc1ccccc1)[C@H](O)[C@@H](O)[C@@H](OCc1ccccc1)C(=O)N[C@@H](Cc1ccccc1)C(=O)OC`, the IC50 result in assay [4] is given as “Not Active”.

Turning to `O=C(NCc1cccnc1)[C@H](OCc1ccccc1)[C@H](O)[C@@H](O)[C@@H](OCc1ccccc1)C(=O)NCc1cccnc1`, in assay [2], the IC50 entry is given as “Not Active”.

On to `CC(C)[C@@H](CO)NC(=O)[C@H](OCc1ccccc1)[C@H](O)[C@@H](O)[C@@H](OCc1ccccc1)C(=O)N[C@H](CO)C(C)C`, for which the IC50 entry in assay [5] is listed as “Not Active”.

Consider `Cc1c(O)cccc1NC(=O)[C@H](OCc1ccccc1)[C@H](O)[C@@H](O)[C@@H](OCc1ccccc1)C(=O)Nc1cccc(O)c1C`, for which the IC50 result in assay [6] is on record as “Not Active”.

`CNC(=O)[C@H](CCSC)NC(=O)[C@H](OCc1ccccc1)[C@H](O)[C@@H](O)[C@@H](OCc1ccccc1)C(=O)N[C@@H](CCSC)C(=O)NC` gave a negative logarithm of the Ki (pKi) in assay [1] of 6.18.

As for `COC(=O)[C@H](CC(C)C)NC(=O)[C@H](OCc1ccccc1)[C@H](O)[C@@H](O)[C@@H](OCc1ccccc1)C(=O)N[C@@H](CC(C)C)C(=O)OC`, the IC50 entry in assay [2] is recorded as “Not Active”.

The compound `CNC(=O)[C@H](Cc1ccc(O)cc1)NC(=O)[C@H](OCc1ccccc1)[C@H](O)[C@@H](O)[C@@H](OCc1ccccc1)C(=O)N[C@@H](Cc1ccc(O)cc1)C(=O)NC` gave a pKi in assay [1] of 5.30. Also, the IC50 entry in assay [4] was “Not Active”.

As for `CNC(=O)C(NC(=O)[C@H](OCc1ccccc1)[C@H](O)[C@@H](O)[C@@H](OCc1ccccc1)C(=O)NC(C(=O)NC)c1cccc(F)c1)c1cccc(F)c1` (stereo partly drawn), the IC50 entry in assay [2] is listed as “Not Active”. The compound also gave a pKi in assay [1] of 7.09.

Consider `O=C(NCc1ccncc1)[C@H](OCc1ccccc1)[C@H](O)[C@@H](O)[C@@H](OCc1ccccc1)C(=O)NCc1ccncc1`, for which, in assay [2], the IC50 result is recorded as “Not Active”.

Regarding `CNC(=O)C(NC(=O)[C@H](OCc1ccccc1)[C@H](O)[C@@H](O)[C@@H](OCc1ccccc1)C(=O)NC(C(=O)NC)[C@@H](C)O)[C@H](C)O` (stereo partly drawn), in assay [2], the IC50 entry is on record as “Not Active”. Moreover, the pKi in assay [1] was 6.30.

For the compound `Cc1cc(O)ccc1NC(=O)[C@H](OCc1ccccc1)[C@H](O)[C@@H](O)[C@@H](OCc1ccccc1)C(=O)Nc1ccc(O)cc1C`, the IC50 entry in assay [6] was “Not Active”.

For the compound `CC(C)[C@H](NC(=O)[C@H](OCc1ccccc1)[C@H](O)[C@@H](O)[C@@H](OCc1ccccc1)C(=O)N[C@H](C(=O)OCc1ccccc1)C(C)C)C(=O)OCc1ccccc1`, the IC50 entry in assay [7] is listed as “Not Active”.

Regarding `Cc1ccc(NC(=O)[C@H](OCc2ccccc2)[C@H](O)[C@@H](O)[C@@H](OCc2ccccc2)C(=O)Nc2ccc(C)cc2O)c(O)c1`, the IC50 result in assay [6] was “Not Active”.

On to `CC[C@@H](C)C(NC(=O)[C@H](OCc1ccccc1)[C@H](O)[C@@H](O)[C@@H](OCc1ccccc1)C(=O)NC(C(=O)NC)[C@@H](C)CC)C(=O)NC` (stereo partly drawn), for which the EC50 with MT4 was 1 µg/mL (≈ 1.56 µM). Moreover, the pKi in assay [1] was 9.05.

For the compound `O=C(N[C@@H]1c2ccccc2C[C@@H]1O)[C@H](OCc1ccccc1)[C@H](O)[C@@H](O)[C@@H](OCc1ccccc1)C(=O)N[C@H]1c2ccccc2C[C@H]1O`, in the assay with MT4, the EC50 worked out at 0.06 µg/mL (≈ 0.0919 µM). In assay [1], the pKi is 9.70.

Consider `O=C(NC1c2ccccc2CC1O)[C@H](OCc1ccccc1)[C@H](O)[C@@H](O)[C@@H](OCc1ccccc1)C(=O)N[C@H]1c2ccccc2C[C@H]1O` (single isomer, unassigned), for which the IC50 result in assay [2] is on record as “Not Active”.

For the compound `CC(C)(C)NC(=O)[C@@H]1CN(Cc2cccnc2)CCN1C[C@@H](O)C[C@@H](Cc1ccccc1)C(=O)N[C@H]1c2ccccc2C[C@H]1O.O` [INDINAVIR], the EC50 in the assay on MT4 stood at 0.04 µg/mL.

On to `CC(C)c1nc(CN(C)C(=O)N[C@H](C(=O)N[C@@H](Cc2ccccc2)C[C@H](O)[C@H](Cc2ccccc2)NC(=O)OCc2cncs2)C(C)C)cs1` [RITONAVIR], for which the EC50 in the assay with MT4 is 0.05 µg/mL (≈ 0.0694 µM).
